The record followed here is ChEMBL document CHEMBL1156112, “Discovery of 3-(1H-indol-3-yl)-4-[2-(4-methylpiperazin-1-yl)quinazolin-4-yl]pyrrole-2,5-dione (AEB071), a potent and selective inhibitor of protein kinase C isotypes” (J Med Chem, 2009).

Series [1] addresses Protein kinase C theta type (Homo sapiens, UniProt Q04759). Put plainly: Inhibition of PKCtheta by SPA.
A short description of series [2]: Dissociation constant, pKa of the compound. The format is physicochemical.
For another series, the species on record is Rattus norvegicus. Put plainly: Prolongation of allograft survival in rat heterotropic heart transplant model. The class given is functional, organism-based.
A further series relates to Cynomolgus monkey. The series can be described thus: Prolongation of allograft survival in cynomolgus monkey renal allograft model. The class given is functional, organism-based. The following applies: Macaca fascicularis.
Series [3] addresses Protein kinase C zeta type (Homo sapiens, UniProt Q05513). The series can be described thus: Inhibition of PKCzeta by SPA.
A short description of series [4]: Volume of distribution at steady state in OFA rat at 5 mg/kg, iv. The class given is ADME, organism-based. Set-up: dose 5 mg/kg, route intravenous. The following applies: in vivo, read-out: Vdss. Summed up: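 Rats dosed either 5 mg/kg iv in 75% saline (0.9%)-25% PEG400 or 20 mg/kg po in 75% water-25% PEG400. OFA or Lewis rats were used depending on the compound. Values are averages of three animals. AUC is extrapolated to infinity. Oral bioavailability (F) comes from the po and iv exposures.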

The target of series [5] is Tyrosine-protein kinase JAK3 (Homo sapiens, UniProt P52333). The series can be described thus: Inhibition of human recombinant JAK3.
Series [6] deals with Cyclin-dependent kinase 2/cyclin A (Homo sapiens, UniProt P24941). Put plainly: Inhibition of human recombinant CDK2/cyclin A. The format is protein-complex assay.
The nature of series [7]: Inhibition of human recombinant PKA.
A further series concerns the target Ephrin type-B receptor 4 (Homo sapiens, UniProt P54760). The series can be described thus: Inhibition of human recombinant EphB4.
Series [8] has as its target Insulin-like growth factor 1 receptor (Homo sapiens, UniProt P08069). The series can be described thus: Inhibition of human recombinant IGF1R.
The target in series [9] is Tyrosine-protein kinase JAK2 (Homo sapiens, UniProt O60674). Put plainly: Inhibition of human recombinant JAK2.
In series [10] the target is Mitogen-activated protein kinase 8 (Homo sapiens, UniProt P45983). The series can be described thus: Inhibition of human recombinant JNK1.
Series [11] has as its target Mitogen-activated protein kinase 9 (Homo sapiens, UniProt P45984). The series can be described thus: Inhibition of human recombinant JNK2.
For series [12], the target named is Proto-oncogene tyrosine-protein kinase receptor Ret (Homo sapiens, UniProt P07949). Put plainly: Inhibition of human recombinant Ret.
The nature of another series: cells. As to conditions: Homo sapiens, Jurkat.

Each structure is given as a SMILES string. Activity calls are given as the source filed them. No cut-off for these calls is given here. Bounds are passed on as bounds.

Mitogen-activated protein kinase 9, sequence (P45984 whole entry): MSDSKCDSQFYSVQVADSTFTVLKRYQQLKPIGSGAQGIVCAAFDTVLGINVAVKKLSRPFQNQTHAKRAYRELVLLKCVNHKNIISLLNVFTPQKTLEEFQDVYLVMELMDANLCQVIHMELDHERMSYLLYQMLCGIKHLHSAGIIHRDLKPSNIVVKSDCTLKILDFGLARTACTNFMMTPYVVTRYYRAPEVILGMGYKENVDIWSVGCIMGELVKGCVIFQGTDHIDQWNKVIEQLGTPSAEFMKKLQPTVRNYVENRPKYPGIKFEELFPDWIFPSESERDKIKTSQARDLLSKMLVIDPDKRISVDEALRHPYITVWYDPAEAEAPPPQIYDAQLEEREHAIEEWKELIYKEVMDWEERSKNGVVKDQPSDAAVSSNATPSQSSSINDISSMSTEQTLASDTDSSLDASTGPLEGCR
Protein kinase C theta type, sequence (Q04759 whole entry): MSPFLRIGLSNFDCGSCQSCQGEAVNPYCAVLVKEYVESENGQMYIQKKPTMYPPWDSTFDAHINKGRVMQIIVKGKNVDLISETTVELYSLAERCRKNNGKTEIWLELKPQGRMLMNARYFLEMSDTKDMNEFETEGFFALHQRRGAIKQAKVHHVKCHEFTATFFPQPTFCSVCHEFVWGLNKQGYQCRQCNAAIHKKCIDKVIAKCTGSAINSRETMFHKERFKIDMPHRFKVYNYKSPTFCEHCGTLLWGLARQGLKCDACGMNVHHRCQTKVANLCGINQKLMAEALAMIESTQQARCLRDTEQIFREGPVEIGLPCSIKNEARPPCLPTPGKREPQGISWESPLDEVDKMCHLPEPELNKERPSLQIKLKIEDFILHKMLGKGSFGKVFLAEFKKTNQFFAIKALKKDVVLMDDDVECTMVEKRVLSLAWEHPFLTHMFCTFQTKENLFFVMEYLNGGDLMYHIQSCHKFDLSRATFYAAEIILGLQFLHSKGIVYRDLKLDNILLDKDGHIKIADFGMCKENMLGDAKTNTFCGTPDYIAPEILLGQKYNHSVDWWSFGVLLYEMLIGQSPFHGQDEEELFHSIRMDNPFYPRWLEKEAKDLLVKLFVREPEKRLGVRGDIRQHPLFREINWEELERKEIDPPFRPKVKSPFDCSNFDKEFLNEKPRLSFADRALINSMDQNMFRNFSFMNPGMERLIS
Proto-oncogene tyrosine-protein kinase receptor Ret, sequence (P07949 whole entry): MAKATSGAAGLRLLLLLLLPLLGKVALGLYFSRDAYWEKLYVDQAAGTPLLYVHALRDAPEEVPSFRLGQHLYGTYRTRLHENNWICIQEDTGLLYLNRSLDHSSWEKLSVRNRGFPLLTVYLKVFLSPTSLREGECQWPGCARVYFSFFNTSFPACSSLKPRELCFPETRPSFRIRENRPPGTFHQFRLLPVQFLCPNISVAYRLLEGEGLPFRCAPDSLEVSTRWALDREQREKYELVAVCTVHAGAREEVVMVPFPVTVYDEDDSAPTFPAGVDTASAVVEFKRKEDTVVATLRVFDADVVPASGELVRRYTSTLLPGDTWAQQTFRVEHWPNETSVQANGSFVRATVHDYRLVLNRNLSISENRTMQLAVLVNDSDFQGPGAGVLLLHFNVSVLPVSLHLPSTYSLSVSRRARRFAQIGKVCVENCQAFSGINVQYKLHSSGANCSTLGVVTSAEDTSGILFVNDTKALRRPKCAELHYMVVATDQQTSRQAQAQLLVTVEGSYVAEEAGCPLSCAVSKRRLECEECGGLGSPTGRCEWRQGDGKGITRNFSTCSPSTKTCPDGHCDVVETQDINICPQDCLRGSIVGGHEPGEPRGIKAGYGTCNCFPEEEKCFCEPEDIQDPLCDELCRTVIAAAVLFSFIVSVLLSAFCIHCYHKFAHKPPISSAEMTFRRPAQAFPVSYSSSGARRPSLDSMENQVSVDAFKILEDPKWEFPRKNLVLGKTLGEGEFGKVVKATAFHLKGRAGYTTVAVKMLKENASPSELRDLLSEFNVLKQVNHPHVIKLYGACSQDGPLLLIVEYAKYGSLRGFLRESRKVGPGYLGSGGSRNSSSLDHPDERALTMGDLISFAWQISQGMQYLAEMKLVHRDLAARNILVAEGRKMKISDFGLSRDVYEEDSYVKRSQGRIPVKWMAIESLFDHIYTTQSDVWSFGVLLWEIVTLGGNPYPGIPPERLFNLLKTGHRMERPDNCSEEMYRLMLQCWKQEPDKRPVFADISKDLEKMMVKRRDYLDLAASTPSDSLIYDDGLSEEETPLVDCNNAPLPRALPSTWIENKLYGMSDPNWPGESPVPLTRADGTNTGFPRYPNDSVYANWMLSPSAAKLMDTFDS
Tyrosine-protein kinase JAK2, sequence (O60674 whole entry): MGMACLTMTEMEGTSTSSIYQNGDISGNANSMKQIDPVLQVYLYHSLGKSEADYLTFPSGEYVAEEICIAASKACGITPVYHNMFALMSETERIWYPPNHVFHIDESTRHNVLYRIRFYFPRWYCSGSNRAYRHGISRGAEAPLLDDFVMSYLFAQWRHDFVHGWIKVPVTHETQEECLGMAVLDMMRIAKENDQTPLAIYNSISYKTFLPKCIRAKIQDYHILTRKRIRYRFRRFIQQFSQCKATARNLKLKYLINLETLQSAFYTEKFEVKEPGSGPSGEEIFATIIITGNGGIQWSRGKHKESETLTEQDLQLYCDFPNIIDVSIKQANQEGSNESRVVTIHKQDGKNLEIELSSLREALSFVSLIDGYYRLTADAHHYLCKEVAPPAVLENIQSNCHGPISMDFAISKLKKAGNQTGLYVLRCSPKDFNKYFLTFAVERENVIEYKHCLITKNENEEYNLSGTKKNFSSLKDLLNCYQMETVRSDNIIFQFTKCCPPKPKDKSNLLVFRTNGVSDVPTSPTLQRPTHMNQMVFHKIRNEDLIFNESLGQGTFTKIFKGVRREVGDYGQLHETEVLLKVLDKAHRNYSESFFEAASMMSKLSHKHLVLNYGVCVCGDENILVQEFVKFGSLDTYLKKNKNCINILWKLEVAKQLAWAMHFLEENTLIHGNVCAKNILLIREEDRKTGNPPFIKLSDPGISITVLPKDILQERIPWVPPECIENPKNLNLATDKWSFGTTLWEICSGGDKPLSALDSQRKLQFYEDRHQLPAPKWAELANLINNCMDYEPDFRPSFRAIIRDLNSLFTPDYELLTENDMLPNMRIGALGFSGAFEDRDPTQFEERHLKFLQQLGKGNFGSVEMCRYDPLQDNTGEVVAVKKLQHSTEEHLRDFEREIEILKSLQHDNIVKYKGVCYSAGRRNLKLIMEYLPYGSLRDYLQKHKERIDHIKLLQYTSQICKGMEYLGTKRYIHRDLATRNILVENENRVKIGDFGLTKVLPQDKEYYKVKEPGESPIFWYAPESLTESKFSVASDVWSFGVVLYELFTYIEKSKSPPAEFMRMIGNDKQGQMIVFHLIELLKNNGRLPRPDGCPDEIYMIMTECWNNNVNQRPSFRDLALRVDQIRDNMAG
Insulin-like growth factor 1 receptor, sequence (P08069 31-736 limits assumed): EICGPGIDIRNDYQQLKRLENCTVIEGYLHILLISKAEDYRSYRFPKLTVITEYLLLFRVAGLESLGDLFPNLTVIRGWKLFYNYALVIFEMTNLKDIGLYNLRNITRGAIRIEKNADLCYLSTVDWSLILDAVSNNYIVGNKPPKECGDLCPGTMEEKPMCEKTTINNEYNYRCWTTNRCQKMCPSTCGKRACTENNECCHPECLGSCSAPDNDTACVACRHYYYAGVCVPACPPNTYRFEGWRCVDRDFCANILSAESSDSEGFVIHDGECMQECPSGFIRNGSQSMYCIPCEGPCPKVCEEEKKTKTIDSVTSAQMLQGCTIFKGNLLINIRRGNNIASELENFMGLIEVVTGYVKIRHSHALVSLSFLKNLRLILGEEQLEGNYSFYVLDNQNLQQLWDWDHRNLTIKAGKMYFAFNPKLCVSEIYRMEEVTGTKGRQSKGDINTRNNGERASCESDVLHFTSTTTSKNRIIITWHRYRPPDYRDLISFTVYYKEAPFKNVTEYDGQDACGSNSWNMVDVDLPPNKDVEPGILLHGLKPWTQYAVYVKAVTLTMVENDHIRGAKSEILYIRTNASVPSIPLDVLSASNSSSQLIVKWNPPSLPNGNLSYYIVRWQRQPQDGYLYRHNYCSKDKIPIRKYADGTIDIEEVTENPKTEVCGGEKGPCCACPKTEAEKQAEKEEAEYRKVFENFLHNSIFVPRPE
Insulin-like growth factor 1 receptor, sequence (P08069 741-1367 limits assumed): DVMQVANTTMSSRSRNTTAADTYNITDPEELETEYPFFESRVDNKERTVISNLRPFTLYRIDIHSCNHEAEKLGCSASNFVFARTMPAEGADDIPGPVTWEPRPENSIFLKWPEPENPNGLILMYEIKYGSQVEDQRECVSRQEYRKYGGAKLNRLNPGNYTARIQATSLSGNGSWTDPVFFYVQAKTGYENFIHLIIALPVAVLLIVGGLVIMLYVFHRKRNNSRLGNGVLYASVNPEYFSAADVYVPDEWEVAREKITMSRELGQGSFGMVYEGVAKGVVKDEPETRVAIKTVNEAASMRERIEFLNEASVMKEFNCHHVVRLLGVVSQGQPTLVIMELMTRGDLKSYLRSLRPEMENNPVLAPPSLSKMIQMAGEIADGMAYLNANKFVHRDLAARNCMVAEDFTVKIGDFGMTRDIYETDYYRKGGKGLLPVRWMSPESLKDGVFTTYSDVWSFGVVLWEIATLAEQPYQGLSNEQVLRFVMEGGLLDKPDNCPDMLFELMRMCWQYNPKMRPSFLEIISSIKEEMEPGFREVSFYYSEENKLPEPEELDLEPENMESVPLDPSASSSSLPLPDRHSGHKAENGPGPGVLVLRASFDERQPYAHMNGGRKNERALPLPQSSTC

One may read the IC50 as the concentration needed to halve the response being measured. One may read the pKa as the pH at which an ionisable group is half protonated. Regarding `CN1CCN(c2nc(C3=C(c4c[nH]c5ccccc45)C(=O)NC3=O)c3ccccc3n2)CC1` [SOTRASTAURIN], the IC50 in [1] is 0.001 µM; in series [3] it was 5.4 µM; in series [5], 1.5 µM; in [6], 2.3 µM; in [7] it was 3.4 µM; on Ephrin type-B receptor 4, over 10 µM. For the same molecule, the IC50 in series [8] is over 10 µM; in series [9], over 10 µM; in series [10], over 10 µM; in series [11], over 10 µM; in series [12], over 10 µM; in “cells”, 0.054 µM. In addition, the pKa in [2] came out at 7.4. The outcome in the series listed under Rattus norvegicus and in the series on Cynomolgus monkey was Active. In [4], the Vd stood at 6.5 L/kg.
